Source: ChEMBL document CHEMBL4393724, “Betulin-1,4-quinone hybrids: Synthesis, anticancer activity and molecular docking study with NQO1 enzyme” (Eur J Med Chem, 2019)
Activity calls are given as the source filed them. No cut-off for these calls is given here.

How the values were obtained:
[1] = tested on: SNB-19; assay: Antiproliferative activity against human SNB19 cells assessed as reduction in cell viability incubated for 72 hrs by WST1 assay; assay type: functional, cell-based
[2] = tested on: COLO-829; assay: Antiproliferative activity against human COLO829 cells assessed as reduction in cell viability incubated for 72 hrs by WST1 assay; assay type: functional, cell-based; conditions: Homo sapiens, COLO-829, 72 h; read-out: IC50
[3] = tested on: C32; assay: Antiproliferative activity against human C32 cells assessed as reduction in cell viability incubated for 72 hrs by WST1 assay; assay type: functional, cell-based; conditions: Homo sapiens, C32, 72 h; read-out: IC50
Procedure, shortened: (§1)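 Cells held at 37 °C under 5% CO2 and seeded at 5 × 10^4 cells/well in DMEM with 10% FCS plus streptomycin and penicillin. Compounds were dissolved in DMSO and exposed for 72 h. WST-1 formazan was read at 450 nm. IC50 was derived from the mean ± SD of at least three independent experiments run in triplicate. Cisplatin served as reference.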

[4] = tested on: MCF7; assay: Antiproliferative activity against human MCF7 cells assessed as reduction in cell viability incubated for 72 hrs by WST1 assay; assay type: functional, cell-based; conditions: Homo sapiens, MCF7, 72 h; read-out: IC50; procedure, shortened: as §1
[5] = tested on: T47D; assay: Antiproliferative activity against human T47D cells assessed as reduction in cell viability incubated for 72 hrs by WST1 assay; assay type: functional, cell-based; conditions: Homo sapiens, T47D, 72 h; read-out: IC50
[6] = tested on: MDA-MB-231; assay: Antiproliferative activity against human MDA-MB-231 cells assessed as reduction in cell viability incubated for 72 hrs by WST1 assay; assay type: functional, cell-based
[7] = tested on: A549; assay: Antiproliferative activity against human A549 cells assessed as reduction in cell viability incubated for 72 hrs by WST1 assay; assay type: functional, cell-based; conditions: Homo sapiens, A549, 72 h; read-out: IC50; procedure, shortened: as §1
[8] = target: NAD(P)H dehydrogenase [quinone] 1 (Homo sapiens) (UniProt P15559); assay: Inhibition of NQO1 in human A549 cells assessed as decrease in of histone H3 expression at 0.5 times of IC50 incubated for 24 hrs by RT-PCR; assay type: cell-based
NAD(P)H dehydrogenase [quinone] 1 (Homo sapiens), sequence (P15559 whole entry): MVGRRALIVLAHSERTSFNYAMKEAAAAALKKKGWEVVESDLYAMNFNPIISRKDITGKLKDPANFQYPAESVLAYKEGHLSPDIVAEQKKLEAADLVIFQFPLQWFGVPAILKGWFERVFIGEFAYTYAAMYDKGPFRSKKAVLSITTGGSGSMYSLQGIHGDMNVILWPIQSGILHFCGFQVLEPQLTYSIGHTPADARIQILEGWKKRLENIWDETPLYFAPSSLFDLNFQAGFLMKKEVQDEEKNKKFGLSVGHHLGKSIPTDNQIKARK
Procedure, shortened: (§2)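 Cultured cells were exposed for 24 h to compound at half its IC50. Transcription of H3, TP53, CDKN1A, BAX and BCL-2 was quantified by real-time RT-qPCR with SYBR Green as mRNA copy numbers and compared with untreated control. The BAX/BCL-2 ratio was calculated from the mRNA copies.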

[9] = target: NAD(P)H dehydrogenase [quinone] 1 (Homo sapiens) (UniProt P15559); assay: Inhibition of NQO1 in human MCF7 cells assessed as decrease in histone H3 expression at 0.5 times of IC50 incubated for 24 hrs by RT-PCR; assay type: cell-based; procedure, shortened: as §2
[10] = target: NAD(P)H dehydrogenase [quinone] 1 (Homo sapiens) (UniProt P15559); assay: Inhibition of NQO1 in human C32 cells assessed as decrease in histone H3 expression at 0.5 times of IC50 incubated for 24 hrs by RT-PCR; assay type: cell-based; procedure, shortened: as §2
[11] = target: NAD(P)H dehydrogenase [quinone] 1 (Homo sapiens) (UniProt P15559); assay: Inhibition of NQO1 in human A549 cells assessed as increase in TP53 expression at 0.5 times of IC50 incubated for 24 hrs by RT-PCR; assay type: cell-based; procedure, shortened: as §2
[12] = target: NAD(P)H dehydrogenase [quinone] 1 (Homo sapiens) (UniProt P15559); assay: Inhibition of NQO1 in human MCF7 cells assessed as increase in TP53 expression at 0.5 times of IC50 incubated for 24 hrs by RT-PCR; assay type: cell-based; procedure, shortened: as §2
[13] = target: NAD(P)H dehydrogenase [quinone] 1 (Homo sapiens) (UniProt P15559); assay: Inhibition of NQO1 in human C32 cells assessed as increase in TP53 expression at 0.5 times of IC50 incubated for 24 hrs by RT-PCR; assay type: cell-based; procedure, shortened: as §2
[14] = target: NAD(P)H dehydrogenase [quinone] 1 (Homo sapiens) (UniProt P15559); assay: Inhibition of NQO1 in human A549 cells assessed as increase in CDKN1A expression at 0.5 times of IC50 incubated for 24 hrs by RT-PCR; assay type: cell-based; procedure, shortened: as §2
[15] = target: NAD(P)H dehydrogenase [quinone] 1 (Homo sapiens) (UniProt P15559); assay: Inhibition of NQO1 in human MCF7 cells assessed as increase in CDKN1A expression at 0.5 times of IC50 incubated for 24 hrs by RT-PCR; assay type: cell-based; procedure, shortened: as §2
[16] = target: NAD(P)H dehydrogenase [quinone] 1 (Homo sapiens) (UniProt P15559); assay: Inhibition of NQO1 in human C32 cells assessed as increase in CDKN1A expression at 0.5 times of IC50 incubated for 24 hrs by RT-PCR; assay type: cell-based; procedure, shortened: as §2
[17] = target: NAD(P)H dehydrogenase [quinone] 1 (Homo sapiens) (UniProt P15559); assay: Inhibition of NQO1 in human A549 cells assessed as increase in BAX expression at 0.5 times of IC50 incubated for 24 hrs by RT-PCR; assay type: cell-based; procedure, shortened: as §2
[18] = target: NAD(P)H dehydrogenase [quinone] 1 (Homo sapiens) (UniProt P15559); assay: Inhibition of NQO1 in human MCF7 cells assessed as increase in BAX expression at 0.5 times of IC50 incubated for 24 hrs by RT-PCR; assay type: cell-based; procedure, shortened: as §2
[19] = target: NAD(P)H dehydrogenase [quinone] 1 (Homo sapiens) (UniProt P15559); assay: Inhibition of NQO1 in human C32 cells assessed as increase in BAX expression at 0.5 times of IC50 incubated for 24 hrs by RT-PCR; assay type: cell-based; procedure, shortened: as §2
[20] = target: NAD(P)H dehydrogenase [quinone] 1 (Homo sapiens) (UniProt P15559); assay: Inhibition of NQO1 in human A549 cells assessed as effect on Bcl2 expression at 0.5 times of IC50 incubated for 24 hrs by RT-PCR; assay type: cell-based; procedure, shortened: as §2
[21] = target: NAD(P)H dehydrogenase [quinone] 1 (Homo sapiens) (UniProt P15559); assay: Inhibition of NQO1 in human MCF7 cells assessed as effect on Bcl2 expression at 0.5 times of IC50 incubated for 24 hrs by RT-PCR; assay type: cell-based; procedure, shortened: as §2
[22] = target: NAD(P)H dehydrogenase [quinone] 1 (Homo sapiens) (UniProt P15559); assay: Inhibition of NQO1 in human C32 cells assessed as effect on Bcl2 expression at 0.5 times of IC50 incubated for 24 hrs by RT-PCR; assay type: cell-based; procedure, shortened: as §2
[23] = tested on: A549; assay: Induction of apoptosis in human A549 cells assessed as increase in BAX/Bcl2 expression at 0.5 times of IC50 incubated for 24 hrs by RT-PCR; assay type: functional, cell-based; procedure, shortened: as §2
[24] = tested on: MCF7; assay: Induction of apoptosis in human MCF7 cells assessed as increase in BAX/Bcl2 expression at 0.5 times of IC50 incubated for 24 hrs by RT-PCR; assay type: functional, cell-based; procedure, shortened: as §2
[25] = tested on: C32; assay: Induction of apoptosis in human C32 cells assessed as increase in BAX/Bcl2 expression at 0.5 times of IC50 incubated for 24 hrs by RT-PCR relative to control; assay type: functional; procedure, shortened: as §2
[26] = target: NAD(P)H dehydrogenase [quinone] 1 (Homo sapiens) (UniProt P15559); assay: Inhibition of NQO1 in human C32 cells assessed as decrease in Bcl2 expression at 0.5 times of IC50 incubated for 24 hrs by RT-PCR; assay type: cell-based; procedure, shortened: as §2
[27] = target: NAD(P)H dehydrogenase [quinone] 1 (Homo sapiens) (UniProt P15559); assay: Inhibition of NQO1 in human A549 cells assessed as decrease in Bcl2 expression at 0.5 times of IC50 incubated for 24 hrs by RT-PCR; assay type: cell-based; procedure, shortened: as §2
[28] = Homo sapiens, SNB-19, 72 h, read-out: IC50
[29] = Homo sapiens, MDA-MB-231, 72 h, read-out: IC50

Compound	IC50 [2]	IC50 [3]	IC50 [4]	IC50 [5]	IC50 [7]	Activity [8]	Activity [9]	Activity [10]	Activity [11]	Activity [12]	Activity [13]	Activity [14]	Activity [15]	Activity [16]	Activity [17]	Activity [18]	Activity [19]	Activity [21]	Activity [23]	Activity [24]	further results
C=C(C)[C@@H]1CC[C@]2(COC(C)=O)CC[C@]3(C)[C@H](CC[C@@H]4[C@@]5(C)CC[C@H](OC6=C(Cl)C(=O)c7ccccc7C6=O)C(C)(C)[C@@H]5CC[C@]43C)[C@@H]12	0.13 µM	1.72 µM	8.72 µM	12.3 µM	0.77 µM	Active	Active	Active	Active	Active	Active	Active	Active	Active	Active	Active	Active	inactive	Active	Active	IC50 [1, 28]: 7.54 µM; IC50 ([6]; mda-mb-231): Not Active; Activity [20]: inactive; Activity [22]: inactive; Ratio [25]: 4 - 5
C=C(C)[C@@H]1CC[C@]2(COC(C)=O)CC[C@]3(C)[C@H](CC[C@@H]4[C@@]5(C)CC[C@H](OC6=C(Cl)C(=O)c7ccc(C)nc7C6=O)C(C)(C)[C@@H]5CC[C@]43C)[C@@H]12	4.68 µM	6.52 µM	1.58 µM	11.3 µM	0.59 µM	Active	Active	Active	Active	Active	Active	Active	Active	Active	Active	Active	Active	inactive	Active	Active	IC50 ([1]; snb-19): Not Active; IC50 [6, 29]: 0.9 µM; Activity [26]: Active; Activity [27]: Active; Ratio [25]: 4 - 5
C#CC(=O)OC[C@]12CC[C@@H](C(=C)C)[C@@H]1[C@H]1CC[C@@H]3[C@@]4(C)CC[C@H](OC5=C(Cl)C(=O)c6cccnc6C5=O)C(C)(C)[C@@H]4CC[C@@]3(C)[C@]1(C)CC2	6.67 µM	1.27 µM	14.2 µM	99.4 µM	0.45 µM	Active	Active	Active	Active	Active	Active	Active	Active	Active	Active	Active	Active	inactive	Active	Active	IC50 [1, 28]: 42 µM; IC50 [6, 29]: 2.43 µM; Activity [20]: inactive; Activity [22]: inactive; Ratio [25]: 4 - 5
